Counter-ions that a name gives are not always drawn. Calls of active or inactive are those of the source. No cut-off for these calls is given here.

The record followed here is ChEMBL document CHEMBL3856290, “Discovery of TAK-272: A Novel, Potent, and Orally Active Renin Inhibitor” (ACS Med Chem Lett, 2016).

For series [1], the system named is Rattus norvegicus. The experiment in a line: Antihypertensive activity in human angiotensinogen and renin double transgenic rat model assessed as reduction in systolic blood pressure at 3 mg/kg, po after 5 hrs by tail-cuff method. The class given is functional, organism-based. Summed up: (§1)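 Male hAOPEN-hREN double transgenic rats, 5 weeks old. Drugs were dissolved in 0.5% methylcellulose and given orally; vehicle-dosed rats served as controls. Systolic pressure was read by tail-cuff before dosing and at 5 and 24 h after dosing.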

The next series has as its target Cathepsin D (Homo sapiens, UniProt P07339). Description: Inhibition of cathepsin D (unknown origin).
Series [2] concerns Rattus norvegicus. Description: Antihypertensive activity in po dosed human angiotensinogen and renin double transgenic rat model assessed as reduction in systolic blood pressure after 5 to 24 hrs by tail-cuff method. It counts as functional, organism-based. Summed up:
as §1

The test system of series [3] is Rattus norvegicus. Description: Antihypertensive activity in human angiotensinogen and renin double transgenic rat model assessed as reduction in systolic blood pressure at 10 mg/kg, po after 24 hrs by tail-cuff method. The class given is functional, organism-based. The procedure, abridged: as §1
For series [4], the system named is Rattus norvegicus. Description: Antihypertensive activity in human angiotensinogen and renin double transgenic rat model assessed as reduction in systolic blood pressure at 10 mg/kg, po after 5 hrs by tail-cuff method. It counts as functional, organism-based. Summed up:
as §1

Series [5] can be described thus: Inhibition of pepsin (unknown origin). Set-up: species or system Homo sapiens.
Series [6] can be described thus: Oral bioavailability in non-fasted rat at 1 mg/kg administered through cassette dosing by LC/MS/MS analysis. The settings on record: in vivo. It counts as ADME, organism-based. Summed up:
(§2)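 Cassette dosing to non-fasted rats, either 0.1 mg/kg iv or 1 mg/kg po. Blood was sampled after dosing and spun to plasma. Plasma was deproteinized and centrifuged, and compound levels in the supernatant were measured by LC/MS/MS.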

Series [7] can be described thus: AUC in non-fasted rat at 1 mg/kg, po administered through cassette dosing by LC/MS/MS analysis. It counts as ADME, organism-based. The settings on record: in vivo. The procedure, abridged: as §2
Series [8] can be described thus: Plasma clearance in non-fasted rat at 0.1 mg/kg, iv or 1 mg/kg, po administered through cassette dosing by LC/MS/MS analysis. It counts as ADME, organism-based. The conditions noted are these: in vivo. Summed up: as §2
Series [9] has as its target T1, Renin (Homo sapiens, UniProt P00797).
T1 sequence (P00797 whole entry): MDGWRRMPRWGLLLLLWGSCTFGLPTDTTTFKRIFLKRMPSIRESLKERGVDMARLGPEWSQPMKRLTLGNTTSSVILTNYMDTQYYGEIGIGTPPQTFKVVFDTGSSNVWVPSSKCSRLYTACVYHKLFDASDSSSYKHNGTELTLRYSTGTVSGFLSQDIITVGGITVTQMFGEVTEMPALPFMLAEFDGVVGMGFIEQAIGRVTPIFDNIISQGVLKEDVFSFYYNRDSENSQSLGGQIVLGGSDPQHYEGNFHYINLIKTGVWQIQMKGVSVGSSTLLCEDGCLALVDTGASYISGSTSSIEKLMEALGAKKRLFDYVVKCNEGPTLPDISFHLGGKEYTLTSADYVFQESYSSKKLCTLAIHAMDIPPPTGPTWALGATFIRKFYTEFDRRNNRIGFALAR
The experiment in a line: Inhibition of recombinant human preprorenin expressed in human 293F cells using angiotensinogen as substrate preincubated for 10 mins followed by substrate addition measured after 30 mins by ELISA.

In series [10] the target is T1, Renin. The experiment in a line: Inhibition of renin in human plasma by radioimmunoassay. It counts as cell-free.
In series [11] the test system is Rattus norvegicus. The experiment in a line: Antihypertensive activity in human angiotensinogen and renin double transgenic rat model assessed as reduction in systolic blood pressure at 75 mg/kg, po after 5 hrs by tail-cuff method. The class given is functional, organism-based. Summed up:
as §1

In series [12] the test system is Rattus norvegicus. The experiment in a line: Antihypertensive activity in human angiotensinogen and renin double transgenic rat model assessed as reduction in systolic blood pressure at 75 mg/kg, po after 24 hrs by tail-cuff method. The class given is functional, organism-based. The procedure, abridged: as §1

Sequence of Cathepsin D (P07339 65-162 limits assumed): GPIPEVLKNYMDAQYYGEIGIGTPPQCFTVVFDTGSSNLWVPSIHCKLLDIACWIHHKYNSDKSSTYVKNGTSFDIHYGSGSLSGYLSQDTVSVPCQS
Sequence of Cathepsin D (P07339 169-412 limits assumed): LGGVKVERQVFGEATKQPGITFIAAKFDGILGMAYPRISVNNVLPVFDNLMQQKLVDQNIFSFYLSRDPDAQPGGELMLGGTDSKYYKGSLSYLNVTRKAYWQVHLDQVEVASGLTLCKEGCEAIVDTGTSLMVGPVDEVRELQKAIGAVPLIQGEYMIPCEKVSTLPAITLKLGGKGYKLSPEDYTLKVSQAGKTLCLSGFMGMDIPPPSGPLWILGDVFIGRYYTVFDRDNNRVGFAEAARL

Regarding `COCCCCn1c(C(=O)N(CC(C)C)[C@@H]2CNC[C@H](C(=O)N3CCOCC3)C2)nc2ccccc21` [IMARIKIREN HYDROCHLORIDE], the outcome with Rattus norvegicus [1], in the series on Rattus norvegicus [3] and in the series with Rattus norvegicus [4] was Active. Moreover, the IC50 (against Cathepsin D; in series [5]) was > 10000 nM in each case. For the same compound, the Activity entry in the series with Rattus norvegicus [2] is “Dose-dependent effect”.

For `CCCCCCc1nc(C(C)(C)C)ncc1C(=O)N(CC(C)C)[C@@H]1CNC[C@H](C(=O)N2CCOCC2)C1`, the F in [6] was 5%. The AUC in [7] worked out at 20.9 ng·h/mL. This compound also had a CL in [8] of 40.12 mL/min/kg.

Turning to `COC(=O)[C@@H]1CNC[C@@H](N(CC(C)C)C(=O)c2cnc(C(C)(C)C)nc2NCc2ccco2)C1` (relative stereo), the results for the IC50 on Renin [9] and on Renin [10] were 3.3 nM and 10 nM, respectively.

On to `COC(=O)[C@H]1CNC[C@@H](N(CC(C)C)C(=O)c2cnc(C(C)(C)C)nc2NCc2ccco2)C1`, for which the IC50 at Renin [9] worked out at 0.039 nM; against Renin [10] it was 0.35 nM.

For `COCCCOc1cc(C[C@@H](C[C@H](N)[C@@H](O)C[C@H](C(=O)NCC(C)(C)C(N)=O)C(C)C)C(C)C)ccc1OC`, the outcome in the series with Rattus norvegicus [11] and in the series on Rattus norvegicus [12] was Active.

Turning to `COCCCNc1nc(C(C)(C)C)ncc1C(=O)N(CC(C)C)[C@@H]1CNC[C@H](C(=O)N2CCOCC2)C1`, in series [6], the F was < 1%. Moreover, the CL in series [8] is 92.32 mL/min/kg.

Consider `CC(C)CN(C(=O)c1cnc(C(C)(C)C)nc1NCc1ccco1)[C@H]1CCCNC1`, for which the IC50 on Renin [9] amounted to 0.58 nM; against Renin [10] it was 4.6 nM.

Regarding `COC(=O)[C@H]1CNC[C@@H](N(CC(C)C)C(=O)c2cnc(C(C)(C)C)nc2NCc2ccco2)C1` (racemic), the IC50 at Renin [9] was 0.44 nM; on Renin [10], 1.4 nM.

With `COCCCNc1nc(C(C)(C)C)ncc1C(=O)N(CC(C)C)[C@@H]1CNC[C@H](C(=O)OC)C1`, the IC50 was found to be 2.6 nM at Renin [9] and 5.2 nM against Renin [10].

For `COC(=O)[C@@H]1CNC[C@H](N(CC(C)C)C(=O)c2cnc(C(C)(C)C)nc2NCc2ccco2)C1`, the IC50 at Renin [9] was 1.2 nM; against Renin [10] it was > 10 nM.

For `COCCCNc1nc(C(C)(C)C)ncc1C(=O)N(CC(C)C)[C@@H]1CNC[C@H](C(N)=O)C1`, the IC50 worked out at 1.4 nM on Renin [9] and 4.5 nM on Renin [10].
